Data published in ChEMBL document CHEMBL1146795, “Synthesis and antiangiogenic activity of exo-olefinated deoxoartemisinin derivatives” (Bioorg Med Chem Lett, 2004).
Values after ≈ are worked out from the molar mass of the structure shown.

Key:
HUVEC [1] = assay: Antiangiogenic activity to suppress the growth factor induced tube formation byHUVEC on Matrigel was assessed at the concentration of 10 ug/mL; assay type: functional; details: Homo sapiens
[2] = Antiangiogenic activity against chorioallantoic membrane (CAM) assay at 10 ug/egg; assay type: functional, tissue-based
HUVEC [3] = assay: Antiangiogenic activity against HUVEC cells in HUVEC(Human Umbilical Vein Endothelial Cells) proliferation assay usingMTT colorimetric method; assay type: functional, cell-based
In short: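 HUVEC growth measured by MTT colorimetric read-out. IC50 taken from a nonlinear regression fit with r2 > 0.9.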

| Compound | inhibition at 10 µg/mL (HUVEC [1]) | inhibition [2] | IC50 (HUVEC [3]) |
| --- | --- | --- | --- |
| C[C@@H]1CC[C@H]2[C@@H](C)/C(=C\Br)O[C@@H]3O[C@]4(C)CC[C@@H]1[C@]32OO4 | 25% | 80% | 4.8 µg/mL (≈ 13.4 µM) |
| CCC/C(Br)=C1/O[C@@H]2OC3(C)CC[C@H]4[C@H](C)CC[C@@H]([C@H]1C)[C@@]24OO3 (single isomer, unassigned) | 10% | 8% | 1.9 µg/mL (≈ 4.73 µM) |
| C[C@@H]1CC[C@H]2[C@@H](C)/C(=C\c3ccccc3)O[C@@H]3OC4(C)CC[C@@H]1[C@]32OO4 (single isomer, unassigned) | 10% | 10% | 1.9 µg/mL (≈ 5.33 µM) |
| CC(C)=C1O[C@@H]2OC3(C)CC[C@H]4[C@H](C)CC[C@@H]([C@H]1C)[C@@]24OO3 (single isomer, unassigned) | 13% | 29% | 2.3 µg/mL (≈ 7.46 µM) |
| C[C@@H]1CC[C@H]2[C@@H](C)C(=Cc3ccccc3)O[C@@H]3OC4(C)CC[C@@H]1[C@]32OO4 (single isomer, unassigned) | 10% | 5% | 2.3 µg/mL (≈ 6.45 µM) |
| C/C(Br)=C1/O[C@@H]2OC3(C)CC[C@H]4[C@H](C)CC[C@@H]([C@H]1C)[C@@]24OO3 (single isomer, unassigned) | 32% | 43% | 25.4 µg/mL (≈ 68 µM) |
| C/C(Br)=C1\O[C@@H]2OC3(C)CC[C@H]4[C@H](C)CC[C@@H]([C@H]1C)[C@@]24OO3 (single isomer, unassigned) | 65% | 50% | 4.5 µg/mL (≈ 12.1 µM) |
| CCC/C(Br)=C1\O[C@@H]2OC3(C)CC[C@H]4[C@H](C)CC[C@@H]([C@H]1C)[C@@]24OO3 (single isomer, unassigned) | 39% | 57% | 1.5 µg/mL (≈ 3.74 µM) |
